This is an account of results in publication PMC8653953 (Cancer chemotherapy and pharmacology, 2021).

Series [1] has as its system patients <17 years old. Kind of series: Actinomycin-D target toxicities. The class given is in vivo, human. The note with it: during the study. The procedure, abridged: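 Actinomycin-D given to patients in four age cohorts (<1, 1 to <3, 3 to <12, 12 to <17 years). Grade 3 ALT, AST, GGT elevation, sinusoidal obstructive syndrome, and grade 3 neutrophil or platelet decrease were reported weekly for 21 days after PK sampling. Only new-onset events or grade increases over baseline counted. Each toxicity was related to PK and demographics by univariate logistic regression, then backward-selection multivariate regression.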

The format of series [2] is in vivo, human. Summed up: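 Five 2.5 mL catheter samples (three-draw-flush) taken on one of two random schedules, 5 min to 48-168 h post-infusion. Sodium-heparin plasma was separated within 6 h and frozen. LC-MS/MS, LLOQ 0.5 ng/mL. Noncompartmental: k_z from the last 3 points; AUC by linear trapezoid plus Clast/k_z; CL = dose/AUC∞; Vz = dose/(k_z·AUC∞). Episodes were compared by paired two-sided t-test on log-transformed differences.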

Series [3] has as its system patients <17 years old. In words: Vincristine target toxicity. Format: in vivo, human. The note with it: greater than baseline; weekly for one month and monthly for 6 months from sampling. Summed up:
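Vincristine-treated patients in four age cohorts were graded for neuropathy by CTC v3 (before 10/1/10) or CTCAE 4.03. Assessed weekly for one month, then monthly for 6 months from PK sampling. Only new-onset events or grade increases over baseline after sampling counted. Incidence was related to PK parameters and demographics by univariate logistic regression, then backward-selection multivariate regression.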

The mark [4] stands for this setting: patients (n = 17) with two episodes of sampling, ratio (95% CI), P=0.05.

Read-outs that look alike come from different tables or passages of the source. Numbered stars: 1 amine (or outer) side, 2 acyl side, 3 side chain; on linkers, the order of the positions; unused ones are H or OH. Bridge positions count the residues as written; N and C are the ends. Square brackets hold non-standard residues; d marks the D form. Peptide text beside a SMILES is read from it. I, II: the chains in the order shown. Actinocin(9to1) = Cc1c2oc3c(C)ccc(C(=O)[*:1])c3nc-2c(C(=O)[*:2])c(N)c1=O; NMeV = CN[C@H](C(=O)O)C(C)C; Sar = CNCC(=O)O

Regarding `Cc1c2oc3c(C)ccc(C(=O)N[C@@H]4C(=O)N[C@H](C(C)C)C(=O)N5CCC[C@H]5C(=O)N(C)CC(=O)N(C)[C@@H](C(C)C)C(=O)O[C@@H]4C)c3nc-2c(C(=O)N[C@@H]2C(=O)N[C@H](C(C)C)C(=O)N3CCC[C@H]3C(=O)N(C)CC(=O)N(C)[C@@H](C(C)C)C(=O)O[C@@H]2C)c(N)c1=O` [Actinomycin-D] (I: T[dV]P[Sar][NMeV] / II: T[dV]P[Sar][NMeV]; ester I:1-I:C, II:1-II:C; linker I:N-II:N via Actinocin(9to1)), the sinusoidal obstructive syndrome entry in the series on patients <17 years old [1] is “No participant experienced sinusoidal obstructive syndrome”. The compound further came in with a half-life in series [2] (all ages, n=52 patients, median, CV 60%) of 25 h. The compound further had a Clearance in series [2] (all ages, n=52 patients, median, CV 90%) of 4.6 L/hr/m^2. Besides, the “median AUC of the youngest group, lower than the oldest groups” value in series [2] (children <1 year vs oldest groups, consistent with the difference in dose) was “approximately 50%”.
As to `CC[C@]1(O)C[C@H]2CN(CCc3c([nH]c4ccccc34)[C@@](C(=O)OC)(c3cc4c(cc3OC)N(C=O)[C@H]3[C@@](O)(C(=O)OC)[C@H](OC(C)=O)[C@]5(CC)C=CCN6CC[C@]43[C@@H]65)C2)C1` [Vincristine], in the series with patients <17 years old [3], the “patients with grade 3 peripheral motor neuropathy” value is “four” and the “patients with grade 3 peripheral sensory neuropathy” value is “four”. Also, the Clearance in series [2] (all ages, n=132 patients, median, CV 67%) was 17.2 L/hr/m^2. Moreover, the half-life in series [2] (all ages, n=132 patients, median, CV 73%) was 14.6 h. In series [2] (all ages, n=132 patients, median, CV 98%), this compound yielded an AUC of 78 ng·h/mL. Moreover, the “clearance, ratio between two sampling episodes” value in series [2] (patients (n = 17) with two episodes of sampling, ratio (95% CI), P=0.04) was 1.54 (1.03,2.31). Besides, in series [2] (setting [4]), the “CL/BSA, ratio between two sampling episodes” value is given as 1.50 (0.99–2.25) and the “Vz/BSA, ratio between two sampling episodes” value was 1.56 (0.99–2.46).

By half-life is commonly meant the time in which the quantity being followed falls by half. Lower therefore signals rapid decline. For orientation: AUC means the area under the concentration-time curve, a measure of exposure.
